# IDE act: activators of human insulin-degrading enzyme in cells; P14735; HEK cells, FAbeta-B cleavage, fluorescence polarization; 0% vehicle, 100% cell-free pure enzyme wells; activation, % at 5.96 µM; 340,000 tested, 0.073% active; AID 493087;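 active means activation above the mean of all tested compounds plus 3 SD, set per screening campaign, cut at about 17% in these data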
# procasp3 activ: activators of human procaspase-3; P42574; recombinant procaspase-3 D3A, Ac-DEVD-pNA absorbance 405 nm; activation, % at 8.5 µM; 330,000 tested, 0.11% active; AID 463141;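 active means activation above the mean of all tested compounds plus 3 SD, cut at about 21% in these data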;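 further: 0% = DMSO alone and 100% = DMSO wells spiked with extra 5 µM PC-3 D3A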
#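 Assay system: Autoprocessing-dead procaspase-3 D3A mutant enzyme; also added: Ac-DEVD-pNA; doses: one concentration, 8.5 µM nominal, 0.8% DMSO; times: 1 h compound preincubation, 2 h substrate hydrolysis at 25 °C; technique: 405 nm absorbance of p-nitroaniline, reads at 0 and 120 min; measure: % activation between DMSO and enzyme-spiked controls; repeats: single replicate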
# IDE cell inh: cellular human IDE inhibition; P14735; HEK cells, FAbetaB cleavage, fluorescence polarization; inhibition, % at 5.59 µM; 320,000 tested, 0.41% active; AID 434962;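 active means percent inhibition above the average of all tested compounds plus 3 SD, set per screening campaign, cut at about 16% in these data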;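 further: IDE supplied by intact live HEK cells; FP after avidin binding of uncleaved biotin substrate so inhibition keeps polarization high; 0% = DMSO wells and 100% = 60 µM reference IDE inhibitor Ii1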
# PHOSPHO1 inh: inhibitors of human PHOSPHO1 phosphatase | recombinant PHOSPHO1, absorbance phosphatase assay | inhibition, % at 13.3 µM | Q8TCT1 | 290,000 tested, 1.1% active; in the data active means inhibition above about 60%
# Target sequence (Q8TCT1 whole entry, looked up): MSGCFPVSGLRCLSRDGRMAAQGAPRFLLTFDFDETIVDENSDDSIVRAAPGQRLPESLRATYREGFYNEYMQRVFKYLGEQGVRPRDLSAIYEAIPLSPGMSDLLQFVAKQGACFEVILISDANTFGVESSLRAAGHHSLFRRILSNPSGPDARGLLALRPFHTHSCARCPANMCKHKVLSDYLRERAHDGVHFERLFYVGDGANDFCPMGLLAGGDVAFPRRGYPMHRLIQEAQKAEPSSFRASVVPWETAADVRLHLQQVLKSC
# UBC13 inh: human UBC13 polyubiquitination inhibition; AID 485273; 330,000 tested, 0.47% active; P61088; inhibition, % at 20 µM; UBC13 polyubiquitin chain formation, TR-FRET; in the data active means inhibition above about 45%, passing the limit was not always enough; inconclusive means no clear call, values can overlap the other calls
# Target sequence (P61088 whole entry, looked up): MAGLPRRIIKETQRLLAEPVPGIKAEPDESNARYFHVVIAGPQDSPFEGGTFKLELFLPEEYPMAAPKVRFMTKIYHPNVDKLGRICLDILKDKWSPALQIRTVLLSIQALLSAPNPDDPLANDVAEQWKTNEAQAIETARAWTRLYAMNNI
# proCasp7 act: counter-screen: procaspase-7 (human) activation. AID 463210. P55210. recombinant procaspase-7, Ac-DEVD-pNA absorbance 405 nm; D23A/D198A/D206A triple mutant, cannot self-cleave; scale: DMSO 0, 5 µM enzyme 100. 330,000 tested, 0.093% active. activation, % at 8.5 µM;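 active means percent activation above the screen-wide mean plus 3 SD, cut at about 25% in these data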
#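 Assay system – Uncleavable procaspase-7 mutant enzyme · Quantity – 2 µM procaspase-7 mutant as dispensed · Times – 1 h preincubation, 2 h reaction · Dosing – single nominal 8.5 µM compound dose, 0.8% DMSO final · Buffer or medium – Zinc-free 50 mM HEPES buffer, pH 7.4, with NaCl and Triton X-100 · Detection – Epi-absorbance of released pNA at 405 nm, two timepoints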
# Numbers without * were called inactive; ? = inconclusive; · = no result shown. An excerpt weighted towards active compounds, which were near 1.9% of everything screened.
SMILES,IDE act,procasp3 activ,IDE cell inh,PHOSPHO1 inh,UBC13 inh,proCasp7 act
C#CCOCCOCCOCCNc1nc(N2CCN(C(=O)CCCCCCCCCCNC(=O)Cn3cc(CCCCCN)nn3)CC2)nc(N2CCN(C(=O)CCCCCCCCCCNC(=O)[C@H](CO)n3cc(CCCCCN)nn3)CC2)n1,9,-1,4,·,117*,-1
COc1ccccc1C(=O)C1CCCN(Cc2cccc3nccnc23)C1 (stereo unspecified),-3,-4,0,60*,-16,-1
O=C(NNC(=S)Nc1cccc2ccccc12)c1cccc(Br)c1,2,-8,2,64*,-18,-20
CCn1nc(NS(=O)(=O)c2ccc(NC(C)=O)cc2)c2cc3ccccc3nc21,-5,-8,7,65*,-13,4
Oc1cc2ccccc2cc1-c1n[nH]c(=S)o1,0,-1,0,96*,1,-11
N#CC1=C(SCc2ccccc2)NC2=C(C(=O)CCC2)C1c1ccc2c(c1)OCO2 (stereo unspecified),-13,-10,3,93*,1,0
CN1CCN(c2ccc(Nc3ccnc4cc(Cl)ccc34)cc2)CC1,-18,-4,11,·,20,-24
Cc1cc(NC(=O)CSc2nnc(-c3cccnc3)n2N)no1,1,-5,0,74*,-3,6
Cc1nc2ccc(Nc3nc4cc(S(=O)(=O)N5CCOCC5)ccc4o3)cc2s1,-7,-31,2,92*,-1,-35
COc1ccc(C(=O)Nn2c(SCC(=O)c3ccccc3)nc3ccccc3c2=O)cc1,-1,-1,1,11,83*,-2
O=C(NCCCc1ccc(F)cc1)C1CCC(=O)N(CCCN2CCCC2=O)C1 (stereo unspecified),-1,6,0,60,0,2
COc1ccc(/C=C2/SC(=S)N(NS(=O)(=O)c3ccccc3)C2=O)cc1,4,-6,-3,24,-10,-10
CCCc1nc(SCC(=O)Nc2nc3c(s2)CCCC3)c2ccccc2n1,-11,1,6,58,19,7
O=C(COC(=O)c1cc([N+](=O)[O-])ccc1NCCO)Nc1cccnc1Cl,-2,-5,7,·,-2,11
OCCC1CCCCN1CC(O)COCc1ccc(Cl)cc1 (stereo unspecified),0,-5,6,15,6,-4
CNC[C@@H]1Oc2ccc(NC(=O)Nc3cccc4ccccc34)cc2C(=O)N([C@@H](C)CO)C[C@@H]1C,·,-1,8,·,48*,-1
COc1ccc(OC)c(NC(=O)CSc2nncc(=O)n2N)c1,2,-4,-1,38,-1,-11
COc1ccc2ccccc2c1C1CC(=O)N2CN(Cc3ccco3)CSC2=C1C#N (stereo unspecified),-11,-26,1,72*,-6,-26
CS(=O)(=O)N1CCC(C(=O)Nc2cccc(Cl)c2Cl)CC1,4,5,-2,·,-1,-3
c1ccc(COC2CCCN(Cc3nc(-c4cnccn4)no3)C2)nc1 (stereo unspecified),4,9,1,61*,8,-5
Nc1cccc(N=[N+]([O-])c2cccc(N)c2)c1,-3,·,·,·,·,·
O=C(O)CC(c1ccccc1)n1cccc1 (stereo unspecified),-2,8,4,87*,-10,1
Cc1ccc(NC(=O)CSc2nc(=O)n(CCCN3CCOCC3)c3c2CCCC3)cc1,0,-1,2,·,-1,11
Cc1ccc(NC(=O)CSc2nc3ccccc3nc2N2CCCC2)cc1,4,40*,3,5,15,-2
O=C(CN1C(=O)/C(=C/c2ccccc2Cl)SC1=S)NC1C=CS(=O)(=O)C1 (stereo unspecified),2,-7,5,75*,-12,1
SMILES,IDE act,procasp3 activ,IDE cell inh,PHOSPHO1 inh,UBC13 inh,proCasp7 act
NC(=Nc1ccc(Br)cc1)c1ccccc1,7,0,4,36,0,0
Cc1ccccc1NC(=S)C1=C(O)c2sccc2N(C)S1(=O)=O,1,-14,2,92*,2,-13
Cc1ccc(N/N=C/c2c(O)cc(C)oc2=O)cc1,7,-4,1,88*,-1,1
COc1ccc(OCCc2nnc(N)s2)cc1,3,2,4,62*,4,-8
COc1ccc(CC(=O)N/N=C\c2cc(Br)c(O)c(Br)c2)cc1,-1,·,·,34,-8,·
CCCNC(=O)CN1C(=O)COc2ccc(S(=O)(=O)N3CC(C)CC(C)C3)cc21 (stereo unspecified),-1,6,1,74*,2,-3
CSc1ccccc1C(=O)NC1CCCC1,6,4,-1,70*,-3,-10
COc1ccc(/C(O)=C2/C(=O)C(=O)N(CCCN3CCOCC3)C2c2ccc(N(C)C)cc2)cc1 (stereo unspecified),1,14,3,19,3,-34
O=C(O)CCCc1ccc2ccc3cccc4ccc1c2c34,6,-7,3,7,13,-3
Cc1cc(=O)[nH]c2ccc(S(=O)(=O)NCc3ccccc3)cc12,-7,0,5,63*,-8,-11
O=C(Nc1oc2ccccc2c(=O)c1-c1ccc(Cl)cc1)c1ccco1,5,6,4,8,-5,5
COc1ccc(CCc2nnc(CCC(=O)N(C)Cc3ccncc3C)o2)cc1,2,6,-4,64*,6,-11
O=S1(=O)N=C(Nc2nncs2)c2ccccc21,5,4,-1,97*,-4,-10
C[C@@H](CN1C2=NC[C@H](Cc3ccc(O)cc3)N2C[C@H]1Cc1ccc(O)cc1)NC(=O)CCC1CCCCC1,3,2,-7,-37,44,5
Cc1cc(C)c(S(=O)(=O)/N=C2/C=C(Sc3ncn[nH]3)C(=O)c3ccccc32)cc1C,-25,-21,9,69*,·,-23
O=C(O)C(Cc1ccccc1)N1C(=O)/C(=C/C=C/c2ccco2)SC1=S (stereo unspecified),-12,·,·,17,·,·
COc1ccc(-c2noc(CNC(=O)c3ccoc3C)n2)cc1,4,-8,-3,2,4,2
COc1ccc(C2=CC(c3ccc(F)cc3)n3nnnc3N2)cc1 (stereo unspecified),-2,4,10,-3,2,-3
